Published values of several laboratories.
Compare with care: the assays were run in different laboratories.
Target: 1-phosphatidylinositol 3-phosphate 5-kinase (PIKFYVE, Homo sapiens, UniProt Q9Y2I7)

CSc1cccnc1N1CCN(Cc2nc3ccccc3[nH]2)CC1 — remaining binding (cell-free assay, competition with immobilised ligand; 1 µM): 100%
C[C@@H]1CCN(c2nccc(-c3cnn4ncccc34)n2)C1 — remaining binding (binding; 1 µM): 99%
Cc1cnc(Nc2ccc(C(=O)N3CCC(N4CCCC4)CC3)cc2)nc1-c1cc2ccccc2s1 — remaining binding (binding, competition with immobilised ligand; 1 µM): 79%
CN(CCCC(F)(F)F)c1nccc(-c2cnn3ncccc23)n1 — remaining binding (binding; 1 µM): 45%
O=C(Nc1c[nH]nc1C(=O)NC1CCNCC1)c1cc(F)cc(F)c1 — remaining binding (binding, competition with immobilised ligand; 1 µM): 86%
CN(C)c1ncc(F)c(-c2cnn3ncccc23)n1 — remaining binding (binding; 1 µM): 100%
Nc1ncc2c(n1)-c1c([nH]c3ccc(C#CC4CC4)cc13)CCCC2 — remaining binding (binding, competition with immobilised ligand; 1 µM): 9.8%
O=C(c1ccc(Nc2nccc(-c3cc4ccccc4s3)n2)cc1)N1CCC(N2CCCC2)CC1 — remaining binding (binding, competition with immobilised ligand; 1 µM): 0.6%
COc1cnc(Nc2cccc(S(N)(=O)=O)c2)nc1N1CCN(c2ccccc2)C(=O)C1 — remaining binding (binding, competition with immobilised ligand; 1 µM): 100%
O=C(NCCCN1CCOCC1)c1ccc(Nc2ncc(Cl)c(-c3ccc(Cl)s3)n2)cc1 — remaining binding (binding, competition with immobilised ligand; 1 µM): 53%
F[C@@H]1CCN(c2nccc(-c3cnn4ncccc34)n2)C1 — remaining binding (binding; 1 µM): 82%
CS(=O)(=O)N1CCCC(NC(=O)[C@H](CCC2CCCCC2)NC(=O)c2ccc(CNc3ncnc4c3nnn4-c3ccccc3)cc2)C1 (stereo partly shown) — remaining binding (cell-free assay, competition with immobilised ligand; 0.1 µM): 61%
FC(F)(F)Oc1cccc(-c2cnc3ccc(-c4ccncc4)nn23)c1 — remaining binding (cell-free assay, competition with immobilised ligand; 5 µM): 2.4%
CO[C@H]1CC[C@H](CNc2ccc(S(=O)(=O)NC(=O)c3ccc(N4CCN(CC5=C(c6ccc(Cl)cc6)CC(C)(C)CC5)CC4)cc3Oc3cnc4[nH]ccc4c3)cc2[N+](=O)[O-])CC1 — remaining binding (cell-free assay, competition with immobilised ligand; 1 µM): 89%
c1cncc(-c2cccc(Nc3nccc(NC4CCCCC4)n3)c2)c1 — remaining binding (binding, competition with immobilised ligand; 10 µM): 29%
CN([C@@H]1CCc2c(CC(=O)O)c3ccccc3n2C1)S(=O)(=O)c1ccc(F)cc1 — remaining binding (cell-free assay, competition with immobilised ligand; 1 µM): 100%
COc1cnc(Nc2cccc(S(N)(=O)=O)c2)nc1N1CCN(c2ccccc2)CC1 — remaining binding (binding, competition with immobilised ligand; 1 µM): 85%
Cc1cnn2ncc(-c3ccnc(N(C)C)n3)c2c1 — remaining binding (binding; 1 µM): 87%
CN1CCN(c2cnc3c(C4CCN(C(=O)c5ccc(OC(F)(F)F)cc5N)CC4)ncnc3c2)CC1 — remaining binding (cell-free assay, competition with immobilised ligand; 1 µM): 98%
